Assay results pooled from the literature.
Each line is one published result; the experiments were not run side by side.
Target: Casein kinase I isoform delta (CSNK1D, Homo sapiens, UniProt P48730)

Compound	effect on	mode	technique	concentration	endpoint	result
Nc1ncc(-c2nc(N3CCOCC3)nc(N3CCOCC3)n2)c(C(F)F)n1	binding	–	competition with immobilised ligand	10 µM	remaining binding	90%
COc1ncccc1-c1cnn2ccc(N3CCN(C(=O)OC(C)C)CC3)nc12	binding	–	competition with immobilised ligand	1 µM	remaining binding	85%
Cn1cc(-c2cc(F)cc(N3CCn4c(cc5c4CCCC5)C3=O)c2CO)cc(Nc2ccc(N3CCN(C4COC4)CC3)cn2)c1=O	enzyme activity	inhibitor	–	0.1 µM	inhibition	6%
CC(C)(C)c1cc(C=C(C#N)C#N)cc(Br)c1O	enzyme activity	inhibitor	–	0.5 µM	remaining activity	85.5%
Cn1cc(-c2cccc(N3CCc4c(sc5c4CC(C)(C)C5)C3=O)c2CO)cc(Nc2ccncn2)c1=O	enzyme activity	inhibitor	–	1 µM	inhibition	0%
Cn1cncc1[C@@](O)(COc1ccc(C#N)cc1-c1ccc(OC(F)(F)F)cc1)c1ccc(C#N)cc1	cell-free assay	–	competition with immobilised ligand	1 µM	remaining binding	94%
O=c1[nH]c2ccccc2n1C1CCN(Cc2ccc(-c3[nH]c4cc5ncnc5cc4nc3-c3ccccc3)cc2)CC1	cell-free assay	–	–	0.5 µM	remaining signal	100%
Cc1nn(C)cc1-c1nc2c(N3CCN(Cc4ccc(Cl)cc4)CC3)c(Cl)cnc2[nH]1	binding	–	competition with immobilised ligand	1 µM	remaining binding	100%
